Reference: ChEMBL document CHEMBL1135593, “Design and synthesis of a pro-drug of vinblastine targeted at treatment of prostate cancer with enhanced efficacy and reduced systemic toxicity” (J Med Chem, 2002)
Where a name gives a salt, the structure may show the parent alone.

Tests used:
Mus musculus [1] = experiment: Intraperitoneal dose administered to non tumor bearing nude mice; format: functional
In short: (§1)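 Nontumor-bearing nude mice were dosed intraperitoneally once daily for 5 consecutive days. MTD is the maximum dose that could be given on this schedule without lethality. P values are reported.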

[2] = Percent PSA reduction after intraperitoneal injection of conjugate dose to nude mice bearing LNCaP tumor xenografts; format: functional, Mus musculus
In short: (§2)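 Nude mice bearing human prostate LNCaP (PSA-secreting) xenografts were given the conjugate intraperitoneally for 5 consecutive days and followed over six weeks. Serum PSA, tumor weight and body weight were measured at study end. Results are percent relative to vehicle-treated controls, with P values.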

COLO 320 = experiment: In vitro concentration required to kill 50% of COLO 320 human colorectal carcinoma cell line; format: functional, cell-based
In short: (§3)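 Cell-kill assay in culture. LNCaP is a PSA-secreting human prostate cancer line. Colo320 is a PSA-nonsecreting human colorectal carcinoma line, used as the non-PSA control. EC50 is the compound dose that kills 50% of the tumor cells.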

T47D = experiment: In vitro concentration required to kill 50% of T47D human breast ductal carcinoma cell line; format: functional, cell-based
In short: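 T47D is a PSA-nonsecreting human breast ductal carcinoma line, used as a control for PSA-secreting LNCaP cells. Compounds were tested in cell culture. EC50 is the dose that kills 50% of the tumor cells.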

Mus musculus [3] = experiment: Maximum nonlethal drug dose administered intraperitoneally to non tumor bearing nude mice; format: functional; in short: as §1
LNCaP [4] = experiment: In vitro concentration required to kill 50% of LNCaP human prostate cancer cell line; format: functional, cell-based; in short: as §3
LNCaP [5] = experiment: Percent tumor weight reduction after intraperitoneal injection of conjugate dose to nude mice bearing LNCaP tumor xenografts; format: functional, Mus musculus; in short: as §2
PSA = experiment: Time required for PSA to hydrolyze 50% compound at a molar ratio of 1:100; format: ADME; settings: PSA (enzyme)
In short: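 Conjugate and purified human PSA were mixed at a 100:1 molar ratio (substrate:enzyme) in 50 mM Tris·HCl and 140 mM NaCl, pH 7.4. Samples were incubated at 37 °C for 0, 30, 60, 120, 180 or 240 min. T1/2 is the time to 50% cleavage.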

SMILES | Dose (Mus musculus [1]) [µM/kg] | Reduction [2] [%] | EC50 (COLO 320) [nM] | EC50 (T47D) [nM] | MTD (Mus musculus [3]) [µM/kg] | EC50 (LNCaP [4]) [nM] | Weight reduction (LNCaP [5]) [%] | half-life (PSA) [min]
CC[C@]1(O)C[C@@H]2CN(CCc3c([nH]c4ccccc34)[C@@](C(=O)OC)(c3cc4c(cc3OC)N(C)C3C45CCN4CC=C[C@](CC)(C45)[C@@H](OC(=O)C4CCCN4)[C@]3(O)C(=O)OC)C2)C1.O=C(O)C(F)(F)F (some centres not stated) | 4.6 | 33 | 3000 | 1600 | 4.6 | 1000 | 60 | –
CC[C@]1(O)C[C@@H]2CN(CCc3c([nH]c4ccccc34)[C@@](C(=O)OC)(c3cc4c(cc3OC)N(C)C3C45CCN4CC=C[C@](CC)(C45)[C@@H](OC(=O)CN)[C@]3(O)C(=O)OC)C2)C1 (some centres not stated) | – | – | 1800 | – | – | 300 | – | –
CC[C@]1(O)C[C@@H]2CN(CCc3c([nH]c4ccccc34)[C@@](C(=O)OC)(c3cc4c(cc3OC)N(C)C3C45CCN4CC=C[C@](CC)(C45)[C@@H](OC(=O)[C@H](CC(C)C)NC(=O)[C@H](CO)NC(=O)[C@H](CCC(N)=O)NC(=O)C(NC(=O)[C@H](CO)NC(=O)[C@H](CO)NC(=O)[C@H]4CC(O)CN4C(C)=O)C4CCCCC4)[C@]3(O)C(=O)OC)C2)C1.O=C(O)C(F)(F)F (some centres not stated) | – | – | 87000 | – | – | 40000 | – | 35
CC[C@]1(O)C[C@@H]2CN(CCc3c([nH]c4ccccc34)[C@@](C(=O)OC)(c3cc4c(cc3OC)N(C)C3C45CCN4CC=C[C@](CC)(C45)[C@@H](O)[C@]3(O)C(=O)OC)C2)C1 (some centres not stated) | 0.26 | 14 | 200 | 150 | 0.26 | 100 | 16 | –
CC[C@]1(O)C[C@@H]2CN(CCc3c([nH]c4ccccc34)[C@@](C(=O)OC)(c3cc4c(cc3OC)N(C)C3C45CCN4CC=C[C@](CC)(C45)[C@@H](OC(=O)[C@@H](N)CC(C)C)[C@]3(O)C(=O)OC)C2)C1 (some centres not stated) | – | – | 6000 | – | – | 4000 | – | –
CC[C@]1(O)C[C@@H]2CN(CCc3c([nH]c4ccccc34)[C@@](C(=O)OC)(c3cc4c(cc3OC)N(C)[C@H]3[C@@](O)(C(=O)OC)[C@H](OC(C)=O)[C@]5(CC)C=CCN6CC[C@]43[C@@H]65)C2)C1 [VINBLASTINE SULFATE] | – | – | – | – | – | 500 | – | –
